Many of the other results were omitted from the sample, so hits are more common in it than they were.
Beta2AR agonist: human beta-2 adrenergic receptor agonism by FAP. Am2.2-beta2AR cells, FAP receptor internalization, flow cytometry. response, % (no concentration beside the values). hit rate 0.43% among 340,000;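 active = response above a set limit, near 3 SD of response in nonfluorescent compounds, cut at about 42% in these data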
p-CIP stab down: lowers stability of the mouse p/CIP coactivator protein. Q05BA5. F442A p/CIP-EGFP cells, EGFP fluorescence, 16 h. decrease of EGFP signal, % at 10 µM. hit rate 0.01% among 290,000;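 active = EGFP signal decrease of at least 30% at 10 µM or well 3 SD below plate mean, unless failing retest; inactive = the rest, including hits failing retest or dose response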
Target sequence (Q05BA5 1-1403): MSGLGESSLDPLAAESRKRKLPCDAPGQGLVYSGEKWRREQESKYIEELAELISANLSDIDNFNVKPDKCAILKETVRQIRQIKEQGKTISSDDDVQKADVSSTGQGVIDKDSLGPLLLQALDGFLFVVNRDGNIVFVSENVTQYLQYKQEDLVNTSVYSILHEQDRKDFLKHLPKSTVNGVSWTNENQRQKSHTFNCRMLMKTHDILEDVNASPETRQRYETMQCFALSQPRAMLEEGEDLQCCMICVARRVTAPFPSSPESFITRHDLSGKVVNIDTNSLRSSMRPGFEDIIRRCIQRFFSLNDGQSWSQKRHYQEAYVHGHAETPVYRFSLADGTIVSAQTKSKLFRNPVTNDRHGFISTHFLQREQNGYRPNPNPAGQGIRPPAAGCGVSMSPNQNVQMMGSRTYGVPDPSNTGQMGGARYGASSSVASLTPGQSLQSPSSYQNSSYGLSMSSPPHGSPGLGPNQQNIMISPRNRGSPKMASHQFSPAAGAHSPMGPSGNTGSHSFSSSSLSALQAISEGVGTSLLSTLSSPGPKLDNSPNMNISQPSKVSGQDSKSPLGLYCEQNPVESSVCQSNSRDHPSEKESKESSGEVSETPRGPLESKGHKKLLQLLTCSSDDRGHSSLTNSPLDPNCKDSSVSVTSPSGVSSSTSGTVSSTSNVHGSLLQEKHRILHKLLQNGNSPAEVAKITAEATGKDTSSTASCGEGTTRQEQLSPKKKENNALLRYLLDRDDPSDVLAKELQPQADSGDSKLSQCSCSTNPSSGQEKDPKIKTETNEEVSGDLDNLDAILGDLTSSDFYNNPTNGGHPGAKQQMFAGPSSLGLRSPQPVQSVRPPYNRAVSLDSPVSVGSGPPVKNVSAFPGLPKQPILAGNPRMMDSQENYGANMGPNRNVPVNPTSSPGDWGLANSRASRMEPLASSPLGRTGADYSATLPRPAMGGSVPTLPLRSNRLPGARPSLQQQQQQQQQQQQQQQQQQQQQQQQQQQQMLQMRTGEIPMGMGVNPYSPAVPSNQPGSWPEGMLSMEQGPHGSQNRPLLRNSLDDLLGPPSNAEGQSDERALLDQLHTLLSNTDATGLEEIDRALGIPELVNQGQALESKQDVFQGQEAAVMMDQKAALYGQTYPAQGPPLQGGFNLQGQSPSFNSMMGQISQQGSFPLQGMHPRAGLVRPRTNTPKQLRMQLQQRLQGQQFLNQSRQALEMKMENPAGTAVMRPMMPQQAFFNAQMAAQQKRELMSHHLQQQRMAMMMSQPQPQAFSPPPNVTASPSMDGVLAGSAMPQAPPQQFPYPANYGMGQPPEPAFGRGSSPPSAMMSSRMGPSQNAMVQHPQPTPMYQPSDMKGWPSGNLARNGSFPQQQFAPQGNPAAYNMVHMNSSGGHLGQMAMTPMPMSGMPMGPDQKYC
UPR XBP1 act: adaptive UPR (XBP1) activation; CHO-XBP1 luciferase reporter, IRE1-XBP1 UPR activation, luminescence; percent of tunicamycin response, DMSO as zero; activation, % at 20 µM; hit rate 0.33% among 330,000; AID 463104;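 active = versus positive control, 20 µM dose yields 30% or more activation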;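 note: 100% = tunicamycin at 10 µg/mL and 0% = DMSO only wells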
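Material: CHO cell line with stable XBP1 luciferase reporter; schedule: 16-18 h cell attachment at 37 °C, then 6 h compound exposure; signal: glow luminescence from Steady-Glo reagent; medium: serum-containing F12 medium, 10% FBS; benchmarks: tunicamycin 10 µg/mL and vehicle-only wells; read-out: percent activation relative to tunicamycin reference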
CHOP UPR activ: apoptotic UPR (CHOP) activation; hit rate 0.34% among 330,000; activation, % at 10 µM; CHO-CHOP luciferase reporter, luminescence; percent of tunicamycin response over DMSO baseline; AID 449763;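 active = at 10 µM dose, activation of 40% or more, normalized to positive control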;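 note: 100% = tunicamycin at 10 µg/mL and 0% = DMSO alone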
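System: CHO-CHOP luciferase reporter cell line | Buffer or medium: F12 medium containing 10% fetal bovine serum | Doses: One dose, 10 µM in 0.5% DMSO | Times: 6 h compound exposure at 37 °C after overnight seeding | Signal: Luciferase luminescence | Read-out: % activation vs tunicamycin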
Dynein cargo inh: dynein cargo transport inhibition | 3617.4 mouse cells, GR-EGFP nuclear translocation imaging; test concentration mostly 20 µM; stimulated with dexamethasone, 1 µM; stronger effect = lower value | z-score, hits read low | hit rate 0.47% among 220,000;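 active = plate z-score of nuclear minus cytoplasmic receptor signal below a set negative limit, without overly bright fluorescence or cell loss, cut at about -3.5 in these data, passing the limit was not always enough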;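 note: z-score of nuclear minus cytoplasmic ring GR-EGFP intensity difference per well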
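Also added – dexamethasone, 1.0 µM final · Buffer or medium – tet-free, stripped-serum medium · Schedule – induction 48 h, compound 1 h, agonist 30 min · Detection – formaldehyde fixation, Hoechst nuclear stain, 10x automated fluorescence imaging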
CHOP inh: CHOP inhibition in unfolded protein response | CHO-K1 CHOP-promoter luciferase, tunicamycin-induced, 15-18 h | inhibition, % at 10 µM | hit rate 3.8% among 220,000 | AID 2732;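 active = compounds that reduced the stress-induced luciferase reporter signal by more than about 70% of percent inhibition, limit read from the data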;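 note: 0% = tunicamycin plus vehicle and 100% = wells without tunicamycin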
Beta2AR ag CP1: activates human beta-2 adrenergic receptor | Am2.2-beta2AR cells, FAP surface receptor, flow cytometry; stronger effect = lower value | shares compounds with Beta2AR agonist | percent response (surface receptor), % at 10 µM | hit rate 25% among 1,100;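 active = surface receptor percent response at or below 58%, roughly 3 SD from nonfluorescent compounds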
FAP fluor counter: fluorescence artifact in beta-2AR agonist FAP counterscreen | Am2.2 cells, FAP fluorogen flow cytometry; stronger effect = lower value | 1,100 tested, under 10 active | calls only at 10 µM | AID 588765 | shares compounds with Beta2AR agonist;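 active = percent response below a set limit in fluorescence channel 1 and below 50% in channel 8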
The depositor's hits bear a star; i = inactive; . = not tested or not shown; + = active, no number.

SMILES | Beta2AR agonist | p-CIP stab down | UPR XBP1 act | CHOP UPR activ | Dynein cargo inh | CHOP inh | Beta2AR ag CP1 | FAP fluor counter
CCN(CC(=O)Nc1ccc(NC(C)=O)cc1)C(=O)c1cc2c(s1)CCCCC2 | -7 | . | 0 | 0 | . | . | . | .
Cc1nnsc1S(=O)c1ccc(Cl)cc1 (stereo unspecified) | 5 | 6 | -8 | 6 | . | . | . | .
CCn1c(COc2ccc(Cl)cc2)nnc1SCc1ccc(C#N)cc1 | 44* | 1 | -5 | 6 | 0.076 | 39 | 64 | i
CCCCC(=O)Nc1ccc(C(=O)N2CCCC(C(=O)OCC)C2)cc1 (stereo unspecified) | 61* | -4 | -1 | 1 | 3 | 11 | 41* | i
Cn1c(CNc2nc(-c3ccccc3)cs2)nnc1SCC(=O)N1CCc2ccccc21 | 46* | 2 | -3 | 1 | -0.36 | 45 | 73 | i
CNc1nc(-c2c(C)[nH]c3ccc(OC)cc23)cs1 | 60* | -7 | 5 | 0 | . | . | 94 | i
O=C(CN1CCOCC1)N1CCN(c2nnc(-c3ccccc3)c3ccccc23)CC1 | 69* | -8 | -2 | 0 | 0.71 | 17 | 59 | i
C=CCn1c(C)cc(C2=NNC(=NCc3ccccc3)SC2)c1C | -4 | 11 | 1 | 4 | -0.34 | 30 | . | .
CCCOc1ccc(-c2nnn(CC(=O)Nc3cccc(C(=O)OC)c3)n2)cc1 | -9 | -14 | 2 | 0 | . | 15 | 110 | i
CSc1ccc(CN2CCC(Oc3ccc(C(=O)N4CCCC4)cc3)CC2)cc1 | 51* | 6 | -5 | -1 | . | . | 70 | i
CC1CCN(S(=O)(=O)CCNC(=O)c2ccc3c(c2)OCO3)CC1 | -1 | . | 2 | 2 | . | . | . | .
Cc1nn(Cc2ccc([N+](=O)[O-])cc2)c(=O)n1N(C)c1ncc(C(F)(F)F)cc1Cl | -2 | -3 | 2 | 3 | -0.28 | 59 | . | .
Cc1ccc(-c2ccccc2[C@@H]2C[C@H]3CN(C)C(=O)[C@]34CCCN24)o1 | -4 | -10 | -2 | 0 | -0.76 | 14 | . | .
CC(C)Sc1nc2c(c(=O)[nH]c(=O)n2C)n1Cc1ccc(Cl)cc1 | -8 | -3 | 2 | -3 | -0.34 | 47 | . | .
COc1ccc(CNC(=O)CN(C(=O)c2snc(C(N)=O)c2N)c2ccc(F)cc2)cc1 | 47* | -8 | 0 | 0 | . | . | 87 | i
CC1CCN(C(=O)c2cc3ccccc3cc2O)CC1 | -10 | -4 | 0 | 0 | . | . | . | .
CN(c1ccc(C(=O)N2CCCCCC2)cc1)S(=O)(=O)c1ccc(Cl)cc1 | -7 | -26 | -8 | 0 | . | . | . | .
CCCCN=C1NN=C(c2ccc3c(c2)OCCO3)CS1 | 4 | -4 | -7 | 2 | -0.27 | -2 | . | .
COc1cc(N=Nc2c(C)n(C)n(-c3ccccc3)c2=O)ccc1N | -5 | 5 | 5 | 2 | 1.9 | 10 | . | .
COc1cccc(C2/C(=C(\O)c3ccc4c(c3)OCCO4)C(=O)C(=O)N2CCCN(C)C)c1OC (stereo unspecified) | . | . | . | . | -1.3 | . | . | .
COc1ccc(C(=O)NCCn2ccc3ccccc32)cc1OC | 45* | -2 | 3 | 3 | 1.5 | 2 | 97 | i
Cc1cc(C)n2nc(SC(C)C(=O)N3CCOCC3)nc2n1 (stereo unspecified) | -4 | . | -2 | 0 | . | . | . | .
CCOC(=O)c1cc(-c2ccccc2)n(CC(=O)Nc2cc(OC)cc(OC)c2)c1C | -1 | -14 | -1 | 0 | 2 | 24 | . | .
C/C=C(/C(=C/C)c1ccc(O)cc1)c1ccc(O)cc1 | -15 | -7 | -7 | -1 | -0.46 | 46 | 108 | i
CC(OC(=O)c1cc(=O)[nH]c2ccccc12)C(=O)Nc1ccccc1F (stereo unspecified) | 4 | . | -2 | 0 | . | . | . | .
SMILES | Beta2AR agonist | p-CIP stab down | UPR XBP1 act | CHOP UPR activ | Dynein cargo inh | CHOP inh | Beta2AR ag CP1 | FAP fluor counter
COC(C[C@H]1O[C@H]1[C@H](O)[C@H](C)OCc1ccccc1)OC | -4 | -11 | -1 | 2 | -0.26 | -4 | . | .
COc1ccc(C(C)=O)cc1COc1ccc(Cl)cc1Cl | 50* | -1 | -2 | 0 | 1.1 | 34 | 56* | i
CCOC(=O)C1=CN(Cc2cccc(F)c2)S(=O)(=O)N(CC)C1c1ccc(C(F)(F)F)cc1 (stereo unspecified) | -2 | . | 1 | 12 | . | . | . | .
N#Cc1c(NC(=O)CSc2ncccn2)oc(-c2ccccc2)c1-c1ccccc1 | 49* | . | -1 | 0 | -0.37 | . | 117 | i
CNc1ccc([N+](=O)[O-])cc1-c1nc2ccccc2[nH]c1=O | 61* | 3 | -1 | -1 | -0.77 | -27 | 91 | i
COc1ccc(C(=O)Nc2cc(C)nn2-c2cccc(F)c2)cc1OC | -3 | -8 | -2 | 1 | . | . | . | .
CCCn1cc(CN2CCC(n3nccc3NC(=O)c3ccc4c(c3)OCO4)CC2)c(C)n1 | -2 | 0 | -4 | 0 | . | . | . | .
Cc1ccc(O)c(C=Nc2cc(C)ccc2O)c1 | 13 | -4 | 0 | 0 | -0.02 | 27 | . | .
CCCCc1nnc(NC(=O)Cc2ccc(OC)c(S(=O)(=O)N3CCOCC3)c2)s1 | 5 | . | 0 | 1 | . | . | . | .
Cc1[nH]nc2c1C(c1ccc(Cl)cc1)C(C#N)=C(N)O2 (stereo unspecified) | 7 | -2 | -5 | -1 | -0.027 | 6 | . | .
O=[N+]([O-])c1ccc(/C=N/Nc2ccnc3cc(Cl)ccc23)o1 | -20 | -10 | 1 | 5 | . | . | . | .
COc1ccc(-c2csc3ncnc(Sc4nnnn4C)c23)cc1 | 1 | . | 0 | 1 | . | . | . | .
O=C(O)CCN1C(=O)/C(=C\c2cccc(OCC(=O)Nc3ccc(Cl)cc3)c2)SC1=S | 9 | -4 | 0 | 1 | -0.52 | 5 | . | .
CNCC[C@H](Oc1cccc2ccccc12)c1cccs1 | 50* | 0 | -3 | -2 | . | 3 | 102 | i
CCOC(=O)N1CCN(c2nnc(-c3ccc(C)cc3)c3ccccc23)CC1 | 45* | -7 | -4 | 3 | . | . | 33* | i

Bioassay records: PubChem BioAssay, several laboratories
